ChEMBL document CHEMBL4513216, “Probing the Open Global Health Chemical Diversity Library for Multistage-Active Starting Points for Next-Generation Antimalarials” (ACS Infect Dis, 2020)

Experiment: Toxicity liver stage against HepG2, at 10uM
Assay type: cell-based
Design: test concentration 10 uM, cell line HepG2-A16-CD81EGFP
Settings: human, HepG2-A16-CD81EGFP cells; read-out: INHIBITION
How it was run: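 Uninfected HepG2-A16-CD81EGFP cells, 3 × 10^3 per well, 1536-well, plated on prespotted compound at 10 μM final, parasite-free screening media added to match infected plates; puromycin 10 μM positive, DMSO 0.5% negative; run in parallel with 48 h PbLuc assay at 37 °C, 5% CO2; viability by CellTiter-Glo luminescence, normalized to controls.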

SMILES	cytotoxicity at 10 µM
CCCOc1ccccc1C(N)CC(C)C (stereo not given)	-0.595%
CCN(C(=O)NCc1cccnc1N(C)C)C(C)c1cccnc1 (stereo not given)	-4.6%
CN1CCN(C(=O)c2cn(-c3ccc(C(F)(F)F)cn3)nn2)CC1	-63%
Cc1cccc(OC2CCN(C(=O)CNC(=O)N(C)C)CC2)c1	-0.951%
Cc1cnn(CC(C)NCc2cc(C#N)ccc2F)c1 (stereo not given)	0.224%
COc1ccccc1OC1CN(C(=O)CN(C)Cc2ccncc2)C1	-3.09%
COCCN(Cc1nccs1)C(=O)c1cc(-c2ccc(C)s2)n[nH]1	-8.84%
c1cc(-c2cnccn2)cc(-c2ccn(CCN3CCCCC3)n2)c1	-4.54%
CC(C)NC(=O)[C@@H]1C[C@H](N)CN1C(=O)C1(c2ccc(Cl)cc2)CCC1	3.92%
FC(F)(F)c1ccnc(N2CCCN(Cc3ccccn3)CC2)n1	-3.5%
CN1CCCN(C(=O)NCc2csc(Br)c2)CC1	-5.85%
O=C(NCc1ccccc1)[C@@H]1Cc2[nH]cnc2CN1CC1CC1	3.17%
Cc1cncc(C2CCN(Cc3cccn3C)CC2)n1	-6.94%
O=C(c1cncs1)N1CCOCC(Cc2ccncn2)C1 (stereo not given)	1.13%
CC(C)c1nn(C)c(N(C)C)c1CNC1CCOc2ccccc21 (stereo not given)	9.36%
O=C(c1cccc(F)c1)N1CCOC(c2nc(-c3ncccn3)no2)C1 (stereo not given)	5.3%
O=C(CCC(F)(F)F)N1CCN(Cc2ccncc2)[C@@H]2CS(=O)(=O)C[C@@H]21	-2.11%
CC(C(=O)N1CCOCC1)N1CCc2cncnc2C1 (stereo not given)	-5.05%
Cc1cnn(CCNCC(=O)NCC2(c3ccccc3)CC2)c1	5.58%
Cc1nn(C)c2c(=O)n(CC(=O)Nc3cc(Cl)cc(Cl)c3)nnc12	0.976%
CCS(=O)(=O)N1CCC(c2nnc(Cn3cccn3)n2C2CC2)CC1	-14.2%
CN(C)c1nc(NCc2cccnc2N)ncc1F	-2.11%
CC(C)(CCS(C)(=O)=O)CNc1ccc2ccc(F)cc2n1	-6.01%
O=C(CCCc1nc(C2CC2)no1)N1CCCC(c2ccn[nH]2)C1 (stereo not given)	12%
O=C(CSc1ncccn1)N1C[C@@H]2CC[C@H]1CN(Cc1ccncc1)C2	-13%
COCc1nc(N(C)C)ncc1C(=O)NC(C)C	12.8%
O=C(N1CCOCC1)N1CCCC1c1nc(-c2ccccn2)no1 (stereo not given)	10.7%
CCCc1nc(NCCc2ccccc2)c2c(n1)c(C)nn2CC	20%

SMILES	cytotoxicity at 10 µM
O=S1(=O)CCC(n2cc(C3=CCN(CCc4ccccc4)CC3)cn2)C1 (stereo not given)	-2.64%
O=C1OCCN1Cc1nc(C2(c3ccc(F)cc3)CCOC2)no1 (stereo not given)	-5.22%
Cc1nc(C)n(CC2CCCN2CCC(=O)NC2CCCC2)n1 (stereo not given)	-10.4%
CCC(C)C(=O)NCc1ccc(-n2cncn2)nc1 (stereo not given)	8.85%
CCOCCN1CCn2c(C)nnc2C1	3.34%
COCCOc1ccc(NC(=O)N2CCCC2c2cccs2)cn1 (stereo not given)	-3.17%
COC[C@H]1CCC[C@]12CN(C(=O)NCc1ccccc1)CCO2	-11.6%
O=C(c1ccco1)N1CCC(CSCc2ccco2)CC1	-6.49%
CC(=O)c1ccc(NC(=O)NCc2cccc(N(C)C)n2)cc1C	6.45%
N#Cc1cc(NC(=O)c2ccccn2)ccc1N1CCC(O)CC1	0.73%
Cc1cccc(N2CCC3(CCCN3Cc3c(C)nn(C)c3C)CC2)n1	-8.35%
CC(NC(N)=O)C(=O)N(C)Cc1cccc(C(F)(F)F)c1 (stereo not given)	-5.14%
Cc1ccc2c(n1)N(CCN(C)C)CCN(C(=O)c1cccs1)C2	-69.8%
O=C(CN1C(=O)c2ccccc2CS1(=O)=O)c1ccc(Cl)cc1	4.17%
CC(=O)N1CCCC(c2ccnc(Nc3cnccn3)n2)C1 (stereo not given)	-12.5%
CC1c2cccn2CCN1C(=O)CCc1nc(C2CC2)no1 (stereo not given)	-2.13%
CCOCCc1nc(-c2cnn3c(C)cc(C)nc23)no1	3.53%
Cc1ccoc1C(=O)N1CCc2ncnc(-c3cnn(C)c3)c2CC1	16.9%
CNC(=O)c1sc2ccccc2c1CC1CCCCN1Cc1ncc[nH]1 (stereo not given)	2.35%
COc1cc2c(c(OC)c1OC)CCN(CCn1nc(C)cc1C)CC2	12.9%
CCc1nnc(N2CCN(CCc3ccccc3)C(=O)C2)o1	-1.01%
Cc1cccc(CN2CCN3C[C@H](Oc4cncnc4)C[C@H]3C2)n1	-91.9%
Cc1cc2nc(C(C)C)cc(N(C)CC3CCCN3C)n2n1 (stereo not given)	8.49%
CCCn1ncc(-c2ccnc(N[C@@H]3C[C@H]4CC[C@@H]3C4)n2)c1C	0.541%
CC(C(=O)N1CCn2cncc2C1)N1C[C@@H](C)O[C@@H](C)C1 (stereo not given in full)	3.13%
CCN1CC[C@@]2(C(=O)N(C)C)CCN(S(=O)(=O)c3ccccc3)CC[C@@H]12	1.26%
Cc1ccc(CN2CCC3(CC2)CC3CN(C)Cc2cccnc2)o1 (stereo not given)	-3.76%
